Key:
K562 = assay: Antiproliferative activity against human K562 cells after 48 hrs; type: functional, cell-based; conditions: K562, 48 h
Procedure, shortened: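 Growth of K562 cells measured by counting cells with a hemocytometer after 48 h (2 days) of drug treatment. IC50 is the mean of at least three independent determinations.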

Tubulin = Tubulin (Sus scrofa, UniProt P02554+P02550); assay: Inhibition of porcine brain tubulin polymerization
L1210 = assay: Antiproliferative activity against mouse vincristine-resistant L1210 cells after 48 hrs by XTT assay; type: functional, cell-based; conditions: L1210, 48 h
Procedure, shortened: (§1)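 XTT proliferation assay with 48 h incubation with test compound. Each experiment run at least in duplicate (n = 2). IC50 calculated by nonlinear regression of dose-response curves.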

[1] = Antiproliferative activity against rat L12 cells after 48 hrs by XTT assay; type: functional, cell-based
[2] = Antiproliferative activity against rat multidrug-resistant L12 cells after 48 hrs by XTT assay; type: functional, cell-based; conditions: L1.2, 48 h; procedure, shortened: as §1
[3] = Cell cycle arrest in KB/HeLa cells assessed as accumulation at G2/M phase after 24 hrs by flow cytometric analysis; type: functional, cell-based; conditions: Homo sapiens
Procedure, shortened: (§2)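 Subconfluent KB/HeLa cells exposed to a range of compound concentrations for 24 h. Cell cycle phase distribution determined by flow cytometry. Experiments run at least in duplicate (n = 2).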

[4] = Cell cycle arrest in KB/HeLa cells assessed as accumulation at G2M phase at 3.16 nM after 24 hrs by flow cytometric analysis; type: functional, cell-based; conditions: Homo sapiens
RKO = assay: Cytotoxicity against human RKO cells with ectopic-inducible expression of p27kip1 after 48 hrs by XTT assay; type: functional, cell-based; procedure, shortened: as §1
[5] = Cell cycle arrest in KB/HeLa cells assessed as accumulation at G2M phase at 100 nM after 24 hrs by flow cytometric analysis; type: functional, cell-based; conditions: Homo sapiens; procedure, shortened: as §2
[6] = Cell cycle arrest in KB/HeLa cells assessed as accumulation at S phase at 1 nM after 24 hrs by flow cytometric analysis; type: functional, cell-based; conditions: Homo sapiens; procedure, shortened: as §2
[7] = Cell cycle arrest in KB/HeLa cells assessed as accumulation at S phase at 316 nM after 24 hrs by flow cytometric analysis; type: functional, cell-based; conditions: Homo sapiens; procedure, shortened: as §2
[8] = Cell cycle arrest in KB/HeLa cells assessed as accumulation at G2M phase at 316 nM after 24 hrs by flow cytometric analysis; type: functional, cell-based; conditions: Homo sapiens; procedure, shortened: as §2
[9] = Cell cycle arrest in KB/HeLa cells assessed as accumulation at G2M phase at 1 nM after 24 hrs by flow cytometric analysis; type: functional, cell-based; conditions: Homo sapiens; procedure, shortened: as §2
[10] = Cell cycle arrest in KB/HeLa cells assessed as accumulation at S phase at 3.16 nM after 24 hrs by flow cytometric analysis; type: functional, cell-based; conditions: Homo sapiens; procedure, shortened: as §2
[11] = Cell cycle arrest in KB/HeLa cells assessed as accumulation at G1 phase at 31.6 nM after 24 hrs by flow cytometric analysis; type: functional, cell-based; conditions: Homo sapiens; procedure, shortened: as §2
[12] = Cell cycle arrest in KB/HeLa cells assessed as accumulation at S phase at 10 nM after 24 hrs by flow cytometric analysis; type: functional, cell-based; conditions: Homo sapiens; procedure, shortened: as §2
[13] = Cell cycle arrest in KB/HeLa cells assessed as accumulation at G2M phase at 10 nM after 24 hrs by flow cytometric analysis; type: functional, cell-based; conditions: Homo sapiens; procedure, shortened: as §2
[14] = Cell cycle arrest in KB/HeLa cells assessed as accumulation at G1 phase at 316 nM after 24 hrs by flow cytometric analysis; type: functional, cell-based; conditions: Homo sapiens; procedure, shortened: as §2
[15] = Cell cycle arrest in KB/HeLa cells assessed as accumulation at S phase at 100 nM after 24 hrs by flow cytometric analysis; type: functional, cell-based; conditions: Homo sapiens; procedure, shortened: as §2
[16] = Cell cycle arrest in KB/HeLa cells assessed as accumulation at G1 phase at 10 nM after 24 hrs by flow cytometric analysis; type: functional, cell-based; conditions: Homo sapiens; procedure, shortened: as §2
[17] = Cell cycle arrest in KB/HeLa cells assessed as accumulation at G1 phase at 3.16 nM after 24 hrs by flow cytometric analysis; type: functional, cell-based; conditions: Homo sapiens; procedure, shortened: as §2
P388 = assay: Antiproliferative activity against mouse adriamycin-resistant P388 cells after 48 hrs by XTT assay; type: functional, cell-based; conditions: P388, 48 h; procedure, shortened: as §1
[18] = Cell cycle arrest in KB/HeLa cells assessed as accumulation at G1 phase at 1 nM after 24 hrs by flow cytometric analysis; type: functional, cell-based; conditions: Homo sapiens; procedure, shortened: as §2
[19] = Cytotoxicity against human KB/HeLa cells after 48 hrs by XTT assay; type: functional, cell-based; procedure, shortened: as §1
[20] = Cell cycle arrest in KB/HeLa cells assessed as accumulation at G1 phase at 100 nM after 24 hrs by flow cytometric analysis; type: functional, cell-based; conditions: Homo sapiens; procedure, shortened: as §2
[21] = Cell cycle arrest in KB/HeLa cells assessed as accumulation at G2M phase at 31.6 nM after 24 hrs by flow cytometric analysis; type: functional, cell-based; conditions: Homo sapiens; procedure, shortened: as §2
[22] = Cell cycle arrest in KB/HeLa cells assessed as accumulation at S phase at 31.6 nM after 24 hrs by flow cytometric analysis; type: functional, cell-based; conditions: Homo sapiens; procedure, shortened: as §2

## O=S(=O)(Oc1c2ccccc2cc2sccc12)c1ccc(NO)cc1
K562
  IC50: 400 nM

## Cc1cccc(S(=O)(=O)Oc2c3ccccc3cc3sccc23)c1
Tubulin
  IC50: 0.74 µM
K562
  IC50: 530 nM

## CN(C)c1ccc(S(=O)(=O)Oc2c3ccccc3cc3sccc23)cc1
Tubulin
  IC50: 0.94 µM
K562
  IC50: 80 nM

## COc1ccc(S(=O)(=O)Oc2c3cccc(Cl)c3cc3c(Cl)cccc23)cc1
Tubulin
  IC50: > 10 µM
K562
  IC50: 1700 nM

## COc1cccc(S(=O)(=O)Oc2c3ccccc3cc3ccccc23)c1
Tubulin
  IC50: 0.39 µM
K562
  IC50: 480 nM

## CC[C@]1(O)C[C@@H]2CN(CCc3c([nH]c4ccccc34)[C@@](C(=O)OC)(c3cc4c(cc3OC)N(C)[C@H]3[C@@](O)(C(N)=O)[C@H](O)[C@]5(CC)C=CCN6CC[C@]43[C@@H]65)C2)C1 [VINDESINE]
L1210
  IC50: > 5 µM
[1]
  IC50: 1 nM
[2]
  IC50: 260 nM

## COc1ccc(C=C2c3ccccc3C(=O)c3ccccc32)cc1O
[3]
  EC50: 200 nM

## O=S(=O)(Oc1c2ccccc2cc2sccc12)c1ccccc1
Tubulin
  IC50: > 14 µM
K562
  IC50: 800 nM

## CNc1ccc(S(=O)(=O)Oc2c3ccccc3cc3sccc23)cc1
Tubulin
  IC50: 0.29 µM
K562
  IC50: 50 nM

## Nc1ccc(S(=O)(=O)Oc2c3ccccc3cc3sccc23)cc1
Tubulin
  IC50: 0.71 µM
K562
  IC50: 130 nM

## CC(=O)O[C@H]1C(=O)[C@@]2(C)[C@H]([C@H](OC(=O)c3ccccc3)[C@]3(O)C[C@H](OC(=O)[C@H](O)[C@@H](NC(=O)c4ccccc4)c4ccccc4)C(C)=C1C3(C)C)[C@]1(OC(C)=O)CO[C@@H]1C[C@@H]2O [PACLITAXEL]
[4]
  Activity: 9.4%
RKO
  IC50: > 3000 nM
[5]
  Activity: 87.8%
[6]
  Activity: 26.7%
[3]
  EC50: 49 nM
[7]
  Activity: 8.9%
[8]
  Activity: 90.8%
L1210
  IC50: > 5 µM
[9]
  Activity: 10.1%
[10]
  Activity: 27%
[11]
  Activity: 31.1%
[12]
  Activity: 26.6%
[13]
  Activity: 8.5%
[14]
  Activity: 0.3%
[15]
  Activity: 11%
[16]
  Activity: 64.8%
[17]
  Activity: 63.6%
P388
  IC50: > 5 µM
[18]
  Activity: 63.2%
[2]
  IC50: 400 nM
[19]
  IC50: 10 nM
[20]
  Activity: 1.2%
[21]
  Activity: 19%
[22]
  Activity: 49.9%

## O=[N+]([O-])c1ccc(S(=O)(=O)Oc2c3ccccc3cc3sccc23)cc1
Tubulin
  IC50: > 14 µM
K562
  IC50: 2300 nM

Source: ChEMBL document CHEMBL1138290 (J Med Chem, 2007)
